# Measurements gathered from unrelated publications.
# Target: Fibroblast growth factor receptor 4 (FGFR4, Homo sapiens, UniProt P22455)
SMILES,assay,conditions,remaining binding
CCN1CCN(Cc2ccc(C(=O)Nc3ccc(C)c(Oc4ccc5c(c4)CC(=O)N5)c3)cc2C(F)(F)F)CC1,"binding, competition with immobilised ligand",1 µM,100%
O=C(NCC1CCOCC1)c1n[nH]cc1NC(=O)c1c(F)cccc1F,"binding, competition with immobilised ligand",1 µM,100%
CS(=O)(=O)c1cc(C2(NC(=O)c3cncc4c3cnn4-c3ccc(F)cc3)CC2)ccn1,"cell-free assay, competition with immobilised ligand",1 µM,74%
CN(c1nccc(-c2cnn3ncccc23)n1)C1CC1,binding,1 µM,99%
C[C@@H](c1ccc(-n2cnc3c(N)ncnc32)cc1)N1CCc2nn(C)c(Cc3ccccc3)c2C1=O,"binding, competition with immobilised ligand",0.1 µM,97%
CC1CCCN1c1nccc(-c2cnn3ncccc23)n1 (stereo not shown),binding,1 µM,100%
O=C(NCCCN1CCOCC1)c1ccc(Nc2nccc(-c3cc4ccccc4s3)n2)cc1,"binding, competition with immobilised ligand",1 µM,91%
N[C@H]1CCN(c2nccc(-c3cnn4ncccc34)n2)C1,binding,1 µM,100%
CN(C(=O)c1ccccc1)c1cc(N(C)c2ccc3c(c2)CCc2ccc(C(=O)NCCN4CCOCC4)cc2C3=O)ccc1F,"cell-free assay, competition with immobilised ligand",1 µM,100%
Cc1cnn2ncc(-c3ccnc(N(C)C)n3)c2c1,binding,1 µM,97%
CCc1ccccc1C(=O)Nc1n[nH]c2c(C)c(F)c(C3C(C#N)=C(C)N(C)C(C)=C3C#N)cc12,"cell-free assay, competition with immobilised ligand",1 µM,100%
c1cncc(-c2cccc(Nc3nccc(NC4CCCCC4)n3)c2)c1,"binding, competition with immobilised ligand",10 µM,94%
C[C@H]1CCN(c2nccc(-c3cnn4ncccc34)n2)C1,binding,1 µM,76%
FC(F)(F)Oc1cccc(-c2cnc3ccc(-c4ccncc4)nn23)c1,"cell-free assay, competition with immobilised ligand",5 µM,98%
CNC(=O)[C@@H]1CC[C@@H](n2c(-c3ccc4cnccc4c3)nc3ccc(C(=O)NCc4cccc(C(N)=O)c4)cc32)C1,"binding, competition with immobilised ligand",1 µM,100%
C=CC(=O)N1CCC(C(=O)NCC(=O)N2CCN(c3nc(-c4cnc(N)nc4C(F)F)nc(N4CCOCC4)n3)CC2)CC1,"binding, competition with immobilised ligand",1 µM,100%
O=C(Nc1ccc(Oc2ccc(F)cc2)cc1)N1CCc2ncccc2[C@H]1c1ccc(F)cc1,"cell-free assay, competition with immobilised ligand",1 µM,95%
O=C(NCCCN1CCOCC1)c1ccc(Nc2ncc(Cl)c(-c3ccc(Cl)s3)n2)cc1,"binding, competition with immobilised ligand",1 µM,89%
CN([C@@H]1CCc2c(CC(=O)O)c3cc(S(C)(=O)=O)ccc3n2C1)S(=O)(=O)c1ccc(F)cc1,"cell-free assay, competition with immobilised ligand",1 µM,99%
O=C(c1ccc(Nc2ncc(Cl)c(-c3cc4ccccc4s3)n2)cc1)N1CCC(N2CCCC2)CC1,"binding, competition with immobilised ligand",1 µM,77%
O=C(NS(=O)(=O)c1ccc(NCC2CCOCC2)c([N+](=O)[O-])c1)c1ccc(N2CCN(Cc3ccc(C(F)(F)F)cc3-c3ccc(Cl)cc3)CC2)cc1Oc1cnc2[nH]ccc2c1,"cell-free assay, competition with immobilised ligand",1 µM,96%
CN(C)c1ncc(F)c(-c2cnn3ncccc23)n1,binding,1 µM,100%
